Reference: ChEMBL document CHEMBL3259728, “Design, synthesis and biological evaluation of some novel substituted quinazolines as antitumor agents” (2014)

What was measured:
Assay type in all cases: functional
[1] = test system: NCI-H322M; assay: Growth inhibition of human NCI-H322M cells assessed as cell growth at 10^-4 M after 48 hrs by SRB assay; conditions: read-out: Activity
[2] = test system: SR; assay: Growth inhibition of human SR cells assessed as cell growth at 10^-4 M after 48 hrs by SRB assay; conditions: read-out: Activity
[3] = test system: K562; assay: Growth inhibition of human K562 cells assessed as cell growth at 10^-4 M after 48 hrs by SRB assay; conditions: K562, 48 h, read-out: Activity
[4] = test system: MDA-MB-435; assay: Growth inhibition of human MDA-MB-435 cells assessed as cell growth at 10^-8 M after 48 hrs by SRB assay; conditions: MDA-MB-435, 48 h, read-out: Activity
[5] = test system: KM12; assay: Growth inhibition of human KM12 cells assessed as cell growth at 10^-8 M after 48 hrs by SRB assay; conditions: KM12, 48 h, read-out: Activity
[6] = test system: NCI-H322M; assay: Growth inhibition of human NCI-H322M cells assessed as cell growth at 10^-8 M after 48 hrs by SRB assay; conditions: read-out: Activity
[7] = test system: NCI-H23; assay: Growth inhibition of human NCI-H23 cells assessed as cell growth at 10^-8 M after 48 hrs by SRB assay; conditions: NCI-H23, 48 h, read-out: Activity
[8] = test system: HOP-62; assay: Growth inhibition of human HOP62 cells assessed as cell growth at 10^-8 M after 48 hrs by SRB assay; conditions: HOP-62, 48 h, read-out: Activity
[9] = test system: SR; assay: Growth inhibition of human SR cells assessed as cell growth at 10^-8 M after 48 hrs by SRB assay; conditions: read-out: Activity
[10] = test system: K562; assay: Growth inhibition of human K562 cells assessed as cell growth at 10^-8 M after 48 hrs by SRB assay; conditions: K562, 48 h, read-out: Activity
[11] = test system: SK-MEL-28; assay: Growth inhibition of human SK-MEL-28 cells assessed as cell growth at 10^-5 M after 48 hrs by SRB assay; conditions: SK-MEL-28, 48 h, read-out: Activity
[12] = test system: KM12; assay: Growth inhibition of human KM12 cells assessed as cell growth at 10^-5 M after 48 hrs by SRB assay; conditions: KM12, 48 h, read-out: Activity
[13] = test system: HT-29; assay: Growth inhibition of human HT-29 cells assessed as cell growth at 10^-5 M after 48 hrs by SRB assay; conditions: HT-29, 48 h, read-out: Activity
[14] = test system: NCI-H460; assay: Growth inhibition of human NCI-H460 cells assessed as cell growth at 10^-5 M after 48 hrs by SRB assay; conditions: NCI-H460, 48 h, read-out: Activity
[15] = Growth inhibition of human MOLT4 cells assessed as cell growth at 10^-5 M after 48 hrs by SRB assay; conditions: MOLT-4, 48 h, read-out: Activity
[16] = test system: M14; assay: Growth inhibition of human M14 cells assessed as cell growth at 10^-6 M after 48 hrs by SRB assay; conditions: M14, 48 h, read-out: Activity
[17] = test system: Malme-3M; assay: Growth inhibition of human MALME-3M cells assessed as cell growth at 10^-6 M after 48 hrs by SRB assay; conditions: read-out: Activity
[18] = test system: SNB-19; assay: Growth inhibition of human SNB19 cells assessed as cell growth at 10^-6 M after 48 hrs by SRB assay; conditions: SNB-19, 48 h, read-out: Activity
[19] = Growth inhibition of human LOXIMVI cells assessed as cell growth at 10^-4 M after 48 hrs by SRB assay; conditions: LOX IMVI, read-out: Activity
[20] = test system: Malme-3M; assay: Growth inhibition of human MALME-3M cells assessed as cell growth at 10^-5 M after 48 hrs by SRB assay; conditions: read-out: Activity
[21] = test system: SK-OV-3; assay: Growth inhibition of human SKOV3 cells assessed as cell growth at 10^-6 M after 48 hrs by SRB assay; conditions: SK-OV-3, 48 h, read-out: Activity
[22] = Growth inhibition of human OVCAR5 cells assessed as cell growth at 10^-7 M after 48 hrs by SRB assay; conditions: OVCAR-5, 48 h, read-out: Activity
[23] = Cytotoxicity against human OVCAR5 cells after 48 hrs by SRB assay; conditions: OVCAR-5, 48 h
How it was run: (§1)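 NCI 60-cell-line panel of human tumour lines from nine cancer types. Continuous 48 h exposure at five 10-fold dilutions from 10^-4 to 10^-8 M, with 5-FU as positive control. SRB protein stain read spectrophotometrically at time zero, untreated control and each concentration. GI50, TGI and LC50 were derived from the [(Ti−Tz)/(C−Tz)]×100 growth relations, and out-of-range values are given as > or < the tested limits.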

[24] = test system: PC-3; assay: Cytotoxicity against human PC3 cells after 48 hrs by SRB assay; conditions: PC-3, 48 h; how it was run: as §1
[25] = test system: A498; assay: Growth inhibition of human A498 cells assessed as cell growth at 10^-7 M after 48 hrs by SRB assay; conditions: A498, 48 h, read-out: Activity
How it was run: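 Five-dose NCI panel protocol. Each dose (10^-4 to 10^-8 M, 10-fold steps) was given as 48 h continuous exposure, and protein was measured by SRB staining. Percentage growth at each level is [(Ti−Tz)/(C−Tz)]×100, where Tz is time-zero absorbance and C is untreated control.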

[26] = test system: SNB-75; assay: Growth inhibition of human SNB75 cells assessed as cell growth at 10^-7 M after 48 hrs by SRB assay; conditions: SNB-75, 48 h, read-out: Activity
[27] = Growth inhibition of human SF295 cells assessed as cell growth at 10^-7 M after 48 hrs by SRB assay; conditions: SF-295, 48 h, read-out: Activity
[28] = Growth inhibition of human EKVX cells assessed as cell growth at 10^-7 M after 48 hrs by SRB assay; conditions: read-out: Activity
[29] = test system: RPMI-8226; assay: Growth inhibition of human RPMI8226 cells assessed as cell growth at 10^-7 M after 48 hrs by SRB assay; conditions: RPMI-8226, 48 h, read-out: Activity
[30] = Growth inhibition of human Hs578T cells assessed as cell growth at 10^-8 M after 48 hrs by SRB assay; conditions: Hs-578T, read-out: Activity
[31] = test system: MCF7; assay: Growth inhibition of human MCF7 cells assessed as cell growth at 10^-8 M after 48 hrs by SRB assay; conditions: MCF7, 48 h, read-out: Activity
[32] = test system: CCRF-CEM; assay: Cytotoxicity against human CCRF-CEM cells after 48 hrs by SRB assay; how it was run: as §1
[33] = Growth inhibition of human OVCAR8 cells assessed as cell growth at 10^-4 M after 48 hrs by SRB assay; conditions: OVCAR-8, 48 h, read-out: Activity
[34] = read-out: LC50 (the source's name)
[35] = read-out: pLC50 (the source's name) (converted)

Molecule Cc1ccc(-c2nc3ccc(Cl)cc3c(=O)n2/N=C/c2ccccc2)cc1 has a growth at 100 µM [1] of 42%, a growth at 100 µM [2] of 62% and a growth at 100 µM [3] of 59%. It also gave a growth at 0.01 µM [4] of 98%, a growth at 0.01 µM [5] of 95% and a growth at 0.01 µM [6] of 87%. The growth at 0.01 µM [7] was 98%, the growth at 0.01 µM [8] was 97% and the growth at 0.01 µM [9] was 96%. The growth at 0.01 µM [10] was 96%, the growth at 10 µM [11] was 60% and the growth at 10 µM [12] was 74%. It also gave a growth at 10 µM [13] of 69%, a growth at 10 µM [14] of 23% and a growth at 10 µM [15] of 88%. It also gave a growth at 1 µM [16] of 97%, a growth at 1 µM [17] of 74% and a growth at 1 µM [18] of 88%. The growth at 100 µM [19] was 48%, the growth at 10 µM [20] was 43% and the growth at 1 µM [21] was 93%. The growth at 0.1 µM [22] was 88%, the GI50 ([23]; read-out: GI50) was over 100 µM and the CC50 [23, 34] was over 100 µM. The TGI ([23]; read-out: TGI) was over 100 µM, the GI50 ([23]; read-out: pGI50 (converted)) was over 100 µM and the CC50 [23, 35] was over 100 µM. It also gave a TGI ([23]; read-out: pTGI) of over 100 µM, a GI50 ([24]; read-out: GI50) of 83 µM and a CC50 [24, 34] of over 100 µM. It also gave a TGI ([24]; read-out: TGI) of over 100 µM, a GI50 ([24]; read-out: pGI50 (converted)) of 83.2 µM and a CC50 [24, 35] of over 100 µM. For the same molecule, the TGI ([24]; read-out: pTGI) was over 100 µM, the growth at 0.1 µM [25] was 85% and the growth at 0.1 µM [26] was 81%. The growth at 0.1 µM [27] was 80%, the growth at 0.1 µM [28] was 79% and the growth at 0.1 µM [29] was 94%. For the same molecule, the growth at 0.01 µM [30] was 87%, the growth at 0.01 µM [31] was 93% and the GI50 ([32]; read-out: GI50) was over 100 µM. It also gave a CC50 [32, 34] of over 100 µM, a TGI ([32]; read-out: TGI) of over 100 µM and a GI50 ([32]; read-out: pGI50 (converted)) of over 100 µM. It also gave a CC50 [32, 35] of over 100 µM, a TGI ([32]; read-out: pTGI) of over 100 µM and a growth at 100 µM [33] of 27%.
